From ChEMBL document CHEMBL1142136, “Contribution of target gene mutations and efflux to decreased susceptibility of Salmonella enterica serovar typhimurium to fluoroquinolones and other antimicrobials” (2007)
In brackets after ≈: the same amount, converted by molar mass.

Tests used:
Assay type in all cases: functional, Salmonella enterica subsp. enterica serovar Typhimurium
Salmonella typhimurium [1] = assay: Antimicrobial activity against Salmonella enterica serovar Typhimurium S21
How it was run: (§1)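 MICs measured by broth microdilution on the Sensititre automated system and interpreted by CLSI broth microdilution standards. Ciprofloxacin was also tested by agar dilution, widening the range to 0.0075–128 μg/ml. Quality control strains were E. coli ATCC 25922 and 35218, E. faecalis ATCC 29212, S. aureus ATCC 29213 and P. aeruginosa ATCC 27853.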

Salmonella typhimurium [2] = assay: Antimicrobial activity against Salmonella enterica serovar Typhimurium S21 gyrA+; how it was run: as §1
Salmonella typhimurium [3] = assay: Antimicrobial activity against Salmonella enterica serovar Typhimurium S21 acrAB::Kan
How it was run: (§2)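 MICs by automated broth microdilution panels, interpreted to CLSI broth microdilution standards. Ciprofloxacin additionally tested by agar dilution across 0.0075 to 128 μg/ml. Quality control strains: E. coli ATCC 25922 and 35218, Enterococcus faecalis ATCC 29212, S. aureus ATCC 29213, P. aeruginosa ATCC 27853. Test strains are kanamycin-marked deletion mutants of ground-beef isolate S21.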

Salmonella typhimurium [4] = assay: Antimicrobial activity against Salmonella enterica serovar Typhimurium S21 tolC::Kan; how it was run: as §2
Salmonella typhimurium [5] = assay: Antimicrobial activity against Salmonella enterica serovar Typhimurium S21-1 gyrA+; how it was run: as §1
Salmonella typhimurium [6] = assay: Antimicrobial activity against Salmonella enterica serovar Typhimurium CHS14 gyrA+ with GyrA D87G mutation; how it was run: as §1
Salmonella typhimurium [7] = assay: Antimicrobial activity against Salmonella enterica serovar Typhimurium CHS14 acrAB::Kan with GyrA D87G mutation; how it was run: as §1
Salmonella typhimurium [8] = assay: Antimicrobial activity against Salmonella enterica serovar Typhimurium CHS14 tolC::Kan with GyrA D87G mutant; how it was run: as §1
Salmonella typhimurium [9] = assay: Antimicrobial activity against Salmonella enterica serovar Typhimurium CHS18 with GyrA S38F mutation; how it was run: as §1
Salmonella typhimurium [10] = assay: Antimicrobial activity against Salmonella enterica serovar Typhimurium CHS18 gyrA+ with GyrA S38F mutation; how it was run: as §1
Salmonella typhimurium [11] = assay: Antimicrobial activity against Salmonella enterica serovar Typhimurium CHS18 acrAB::Kan with GyrA S38F mutation; how it was run: as §1
Salmonella typhimurium [12] = assay: Antimicrobial activity against Salmonella enterica serovar Typhimurium CHS18 tolC::Kan with GyrA S38F mutation; how it was run: as §1
Salmonella typhimurium [13] = assay: Antimicrobial activity against Salmonella enterica serovar Typhimurium S21-4 tolC::Kan with GyrA S83F, ParC S80I mutation; how it was run: as §1
Salmonella typhimurium [14] = assay: Antimicrobial activity against Salmonella enterica serovar Typhimurium CS1 with GyrA S83F, D87N, ParC S80I mutation; how it was run: as §1
Salmonella typhimurium [15] = assay: Antimicrobial activity against Salmonella enterica serovar Typhimurium CS1 gyrA+ with GyrA S83F, D87N, ParC S80I mutation; how it was run: as §1
Salmonella typhimurium [16] = assay: Antimicrobial activity against Salmonella enterica serovar Typhimurium CS1 acrAB::Kan with GyrA S83F, D87N, ParC S80I mutation; how it was run: as §1
Salmonella typhimurium [17] = assay: Antimicrobial activity against Salmonella enterica serovar Typhimurium CS1 tolC::Kan with GyrA S83F, D87N, ParC S80I mutation; how it was run: as §1
Salmonella typhimurium [18] = assay: Antimicrobial activity against Salmonella enterica serovar Typhimurium CS3 with GyrA S83F, D87N, ParC S80I mutation; how it was run: as §1
Salmonella typhimurium [19] = assay: Antimicrobial activity against Salmonella enterica serovar Typhimurium CS3 gyrA+ with GyrA S83F, D87N, ParC S80I mutation; how it was run: as §1
Salmonella typhimurium [20] = assay: Antimicrobial activity against Salmonella enterica serovar Typhimurium CS3 acrAB::Kan with GyrA S83F, D87N, ParC S80I mutation; how it was run: as §1
Salmonella typhimurium [21] = assay: Antimicrobial activity against Salmonella enterica serovar Typhimurium CS3 tolC::Kan with GyrA S83F, D87N, parC S80I mutation; how it was run: as §1
Salmonella typhimurium [22] = assay: Antimicrobial activity against Salmonella enterica serovar Typhimurium CS9 with GyrA S83F, D87N, ParC S80I mutation; how it was run: as §1
Salmonella typhimurium [23] = assay: Antimicrobial activity against Salmonella enterica serovar Typhimurium CS9 gyrA+ with GyrA S83F, D87N, ParC S80I mutation; how it was run: as §1
Salmonella typhimurium [24] = assay: Antimicrobial activity against Salmonella enterica serovar Typhimurium CS9 acrAB::Kan with GyrA S83F, D87N, ParC S80I mutation; how it was run: as §1
Salmonella typhimurium [25] = assay: Antimicrobial activity against Salmonella enterica serovar Typhimurium CS9 tolC::Kan with GyrA S83F, D87N, ParC S80I mutation; how it was run: as §1
Salmonella typhimurium [26] = assay: Antimicrobial activity against Salmonella enterica serovar Typhimurium CHS14 with GyrA D87G mutation; how it was run: as §1
Salmonella typhimurium [27] = assay: Antimicrobial activity against Salmonella enterica serovar Typhimurium CHS38 with GyrA D87G mutation; how it was run: as §1
Salmonella typhimurium [28] = assay: Antimicrobial activity against Salmonella enterica serovar Typhimurium CHS38 gyrA+ with GyrA D87G mutation; how it was run: as §1
Salmonella typhimurium [29] = assay: Antimicrobial activity against Salmonella enterica serovar Typhimurium CHS38 acrAB::Kan with GyrA D87G mutation; how it was run: as §1
Salmonella typhimurium [30] = assay: Antimicrobial activity against Salmonella enterica serovar Typhimurium CHS38 tolC::Kan with GyrA D87G mutation; how it was run: as §1
Salmonella typhimurium [31] = assay: Antimicrobial activity against Salmonella enterica serovar Typhimurium S21-1 GyrA S83F mutant; how it was run: as §1
Salmonella typhimurium [32] = assay: Antimicrobial activity against Salmonella enterica serovar Typhimurium S21-2 with GyrA S83F, ParC S80I mutation; how it was run: as §1
Salmonella typhimurium [33] = assay: Antimicrobial activity against Salmonella enterica serovar Typhimurium S21-2 gyrA+ with ParC S80I mutation; how it was run: as §1
Salmonella typhimurium [34] = assay: Antimicrobial activity against Salmonella enterica serovar Typhimurium S21-3 with GyrA S83F, ParC S80I mutation; how it was run: as §1
Salmonella typhimurium [35] = assay: Antimicrobial activity against Salmonella enterica serovar Typhimurium S21-3 gyrA+ with ParC S80I mutation; how it was run: as §1
Salmonella typhimurium [36] = assay: Antimicrobial activity against Salmonella enterica serovar Typhimurium S21-4 with GyrA S83F, ParC S80I mutation; how it was run: as §1
Salmonella typhimurium [37] = assay: Antimicrobial activity against Salmonella enterica serovar Typhimurium S21-4 gyrA+ with ParC S80I mutation; how it was run: as §1

O=C(N[C@H](CO)[C@H](O)c1ccc([N+](=O)[O-])cc1)C(Cl)Cl [CHLORAMPHENICOL]
MIC (Salmonella typhimurium [1]): 8 µg/mL (≈ 24.8 µM) | MIC (Salmonella typhimurium [2]): 8 µg/mL (≈ 24.8 µM) | MIC (Salmonella typhimurium [3]): < 2 µg/mL | MIC (Salmonella typhimurium [4]): < 2 µg/mL | MIC (Salmonella typhimurium [5]): > 32 µg/mL | MIC (Salmonella typhimurium [6]): 8 µg/mL (≈ 24.8 µM) | MIC (Salmonella typhimurium [7]): < 2 µg/mL | MIC (Salmonella typhimurium [8]): < 2 µg/mL | MIC (Salmonella typhimurium [9]): 8 µg/mL (≈ 24.8 µM) | MIC (Salmonella typhimurium [10]): 4 µg/mL (≈ 12.4 µM) | MIC (Salmonella typhimurium [11]): 2 µg/mL (≈ 6.19 µM) | MIC (Salmonella typhimurium [12]): 2 µg/mL (≈ 6.19 µM) | MIC (Salmonella typhimurium [13]): 32 µg/mL (≈ 99 µM) | MIC (Salmonella typhimurium [14]): > 32 µg/mL | MIC (Salmonella typhimurium [15]): > 32 µg/mL | MIC (Salmonella typhimurium [16]): > 32 µg/mL | MIC (Salmonella typhimurium [17]): > 32 µg/mL | MIC (Salmonella typhimurium [18]): > 32 µg/mL | MIC (Salmonella typhimurium [19]): > 32 µg/mL | MIC (Salmonella typhimurium [20]): > 32 µg/mL | MIC (Salmonella typhimurium [21]): > 32 µg/mL | MIC (Salmonella typhimurium [22]): > 32 µg/mL | MIC (Salmonella typhimurium [23]): > 32 µg/mL | MIC (Salmonella typhimurium [24]): > 32 µg/mL | MIC (Salmonella typhimurium [25]): > 32 µg/mL | MIC (Salmonella typhimurium [26]): 8 µg/mL (≈ 24.8 µM) | MIC (Salmonella typhimurium [27]): 32 µg/mL (≈ 99 µM) | MIC (Salmonella typhimurium [28]): 32 µg/mL (≈ 99 µM) | MIC (Salmonella typhimurium [29]): 4 µg/mL (≈ 12.4 µM) | MIC (Salmonella typhimurium [30]): 4 µg/mL (≈ 12.4 µM)

CO/N=C(\C(=O)N[C@@H]1C(=O)N2C(C(=O)O)=C(CSC(=O)c3ccco3)CS[C@H]12)c1csc(N)n1 [CEFTIOFUR]
MIC (Salmonella typhimurium [1]): 0.5 µg/mL (≈ 0.955 µM) | MIC (Salmonella typhimurium [2]): 0.5 µg/mL (≈ 0.955 µM) | MIC (Salmonella typhimurium [3]): < 0.12 µg/mL | MIC (Salmonella typhimurium [4]): < 0.12 µg/mL | MIC (Salmonella typhimurium [31]): 0.5 µg/mL (≈ 0.955 µM) | MIC (Salmonella typhimurium [5]): 0.5 µg/mL (≈ 0.955 µM) | MIC (Salmonella typhimurium [32]): 4 µg/mL (≈ 7.64 µM) | MIC (Salmonella typhimurium [33]): 4 µg/mL (≈ 7.64 µM) | MIC (Salmonella typhimurium [34]): 4 µg/mL (≈ 7.64 µM) | MIC (Salmonella typhimurium [35]): 4 µg/mL (≈ 7.64 µM) | MIC (Salmonella typhimurium [6]): 1 µg/mL (≈ 1.91 µM) | MIC (Salmonella typhimurium [7]): < 0.12 µg/mL | MIC (Salmonella typhimurium [8]): < 0.12 µg/mL | MIC (Salmonella typhimurium [9]): 1 µg/mL (≈ 1.91 µM) | MIC (Salmonella typhimurium [10]): 1 µg/mL (≈ 1.91 µM) | MIC (Salmonella typhimurium [11]): 0.12 µg/mL (≈ 0.229 µM) | MIC (Salmonella typhimurium [12]): 0.12 µg/mL (≈ 0.229 µM) | MIC (Salmonella typhimurium [36]): 4 µg/mL (≈ 7.64 µM) | MIC (Salmonella typhimurium [37]): 4 µg/mL (≈ 7.64 µM) | MIC (Salmonella typhimurium [14]): 1 µg/mL (≈ 1.91 µM) | MIC (Salmonella typhimurium [15]): 1 µg/mL (≈ 1.91 µM) | MIC (Salmonella typhimurium [16]): 0.5 µg/mL (≈ 0.955 µM) | MIC (Salmonella typhimurium [17]): 0.5 µg/mL (≈ 0.955 µM) | MIC (Salmonella typhimurium [18]): 1 µg/mL (≈ 1.91 µM) | MIC (Salmonella typhimurium [19]): 1 µg/mL (≈ 1.91 µM) | MIC (Salmonella typhimurium [20]): 0.5 µg/mL (≈ 0.955 µM) | MIC (Salmonella typhimurium [21]): 0.5 µg/mL (≈ 0.955 µM) | MIC (Salmonella typhimurium [22]): 1 µg/mL (≈ 1.91 µM) | MIC (Salmonella typhimurium [23]): 1 µg/mL (≈ 1.91 µM) | MIC (Salmonella typhimurium [24]): 0.5 µg/mL (≈ 0.955 µM) | MIC (Salmonella typhimurium [25]): 0.5 µg/mL (≈ 0.955 µM) | MIC (Salmonella typhimurium [26]): 1 µg/mL (≈ 1.91 µM) | MIC (Salmonella typhimurium [27]): 0.5 µg/mL (≈ 0.955 µM) | MIC (Salmonella typhimurium [28]): 0.5 µg/mL (≈ 0.955 µM) | MIC (Salmonella typhimurium [29]): 0.12 µg/mL (≈ 0.229 µM) | MIC (Salmonella typhimurium [30]): 0.12 µg/mL (≈ 0.229 µM)

CC1(C)S[C@@H]2[C@H](NC(=O)[C@H](N)c3ccccc3)C(=O)N2[C@H]1C(=O)O [AMPICILLIN]
MIC (Salmonella typhimurium [1]): 2 µg/mL (≈ 5.72 µM) | MIC (Salmonella typhimurium [2]): 2 µg/mL (≈ 5.72 µM) | MIC (Salmonella typhimurium [3]): < 1 µg/mL | MIC (Salmonella typhimurium [4]): < 1 µg/mL | MIC (Salmonella typhimurium [5]): > 32 µg/mL | MIC (Salmonella typhimurium [6]): < 1 µg/mL | MIC (Salmonella typhimurium [7]): < 1 µg/mL | MIC (Salmonella typhimurium [8]): < 1 µg/mL | MIC (Salmonella typhimurium [9]): 2 µg/mL (≈ 5.72 µM) | MIC (Salmonella typhimurium [10]): 2 µg/mL (≈ 5.72 µM) | MIC (Salmonella typhimurium [11]): 1 µg/mL (≈ 2.86 µM) | MIC (Salmonella typhimurium [12]): 1 µg/mL (≈ 2.86 µM) | MIC (Salmonella typhimurium [14]): > 32 µg/mL | MIC (Salmonella typhimurium [15]): > 32 µg/mL | MIC (Salmonella typhimurium [16]): > 32 µg/mL | MIC (Salmonella typhimurium [17]): > 32 µg/mL | MIC (Salmonella typhimurium [18]): > 32 µg/mL | MIC (Salmonella typhimurium [19]): > 32 µg/mL | MIC (Salmonella typhimurium [20]): > 32 µg/mL | MIC (Salmonella typhimurium [21]): > 32 µg/mL | MIC (Salmonella typhimurium [22]): > 32 µg/mL | MIC (Salmonella typhimurium [23]): > 32 µg/mL | MIC (Salmonella typhimurium [24]): > 32 µg/mL | MIC (Salmonella typhimurium [25]): > 32 µg/mL | MIC (Salmonella typhimurium [26]): < 1 µg/mL | MIC (Salmonella typhimurium [27]): > 32 µg/mL | MIC (Salmonella typhimurium [28]): > 32 µg/mL | MIC (Salmonella typhimurium [29]): > 32 µg/mL | MIC (Salmonella typhimurium [30]): > 32 µg/mL
